Values after ≈ are worked out from the molar mass of the structure shown. Values joined by “and” are separate entries in the source; they are usually repeats but may differ in a detail not shown here. Equal entries are not always repeated. “Also recorded” adds a separate entry of the source. Where two headings read alike, the source gives them in different places.
Experiments:
HepG2 cells [1] = test: MTT cytotoxicity assay, HepG2 cells; assay type: cell-based; conditions: Homo sapiens, HepG2, read-out: IC50 (HepG2)
Outline: (§1)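 Cells grown in medium with 10% FBS and 1% penicillin-streptomycin under CO2 at 37 °C and seeded at 5 × 10^4 per well. They were exposed to the test compound at 0.01, 0.1, 1, 10 and 100 μM, and viability was read by MTT absorbance as percent of control. IC50 came from dose-response curves, averaged over three independent trials.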

MCF-7 cells [2] = test: MTT cytotoxicity assay, MCF-7 cells; assay type: cell-based; conditions: for IC50: Homo sapiens; for cytotoxicity in words: against MCF-7 and HepG2 cells
Outline: as §1

[3] = test system: solid Ehrlich carcinoma cells; test: In vivo solid Ehrlich carcinoma
EGFR = EGFR (Homo sapiens, UniProt P00533); test: EGFR enzyme inhibition; assay type: biochemical
[4] = test system: normal cell lines MCF-10A and THLE2; test: MTT assay on normal breast; assay type: cell-based
Outline: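 Normal breast MCF-10A and normal liver THLE2 cells, cultured with 10% FBS and 1% penicillin-streptomycin under CO2 at 37 °C. They were seeded at 5 × 10^4 per well and treated with the test compound at 0.01–100 μM. MTT absorbance gave percent viability versus untreated control.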

PARP-1 = PARP-1 (Homo sapiens, UniProt P09874); test: PARP-1 enzyme inhibition; assay type: biochemical
MCF-7 cells [5] = test: Cell cycle analysis; assay type: cell-based
Outline: (§2)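 DNA content of untreated and treated cells was measured by flow cytometry as histograms. The percentage of cells in each cycle phase was compared before and after 48 h exposure.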

HepG2 cells [6] = test: Annexin V/PI apoptosis-necrosis assessment, HepG2; assay type: cell-based; conditions: HepG2, IC50 dose, 48 h
MCF-7 cells [7] = test: Annexin V/PI apoptosis-necrosis assessment, MCF-7; assay type: cell-based; conditions: MCF-7, IC50 dose, 48 h
HepG2 cells [8] = test: Cell cycle analysis; assay type: cell-based
Outline: as §2

MCF-7 = conditions: antiproliferative activity ref 29; cited from earlier work
HEPG-2 = conditions: antiproliferative activity ref 29; cited from earlier work
MCF-7 cells [9] = conditions: read-out: IC50 (MCF-7 cells); cytotoxic action ref 32; cited from earlier work
[10] = SEC-bearing mice, 5 mg/kg BW IP, seven doses, mean ± SD n = 6
[11] = SEC-bearing mice, 5 mg/kg BW IP, seven doses, mean ± SD n = 6, 5 mg/kg
[12] = SEC-bearing mice, after treatment

EGFR, sequence (P00533 25-1210): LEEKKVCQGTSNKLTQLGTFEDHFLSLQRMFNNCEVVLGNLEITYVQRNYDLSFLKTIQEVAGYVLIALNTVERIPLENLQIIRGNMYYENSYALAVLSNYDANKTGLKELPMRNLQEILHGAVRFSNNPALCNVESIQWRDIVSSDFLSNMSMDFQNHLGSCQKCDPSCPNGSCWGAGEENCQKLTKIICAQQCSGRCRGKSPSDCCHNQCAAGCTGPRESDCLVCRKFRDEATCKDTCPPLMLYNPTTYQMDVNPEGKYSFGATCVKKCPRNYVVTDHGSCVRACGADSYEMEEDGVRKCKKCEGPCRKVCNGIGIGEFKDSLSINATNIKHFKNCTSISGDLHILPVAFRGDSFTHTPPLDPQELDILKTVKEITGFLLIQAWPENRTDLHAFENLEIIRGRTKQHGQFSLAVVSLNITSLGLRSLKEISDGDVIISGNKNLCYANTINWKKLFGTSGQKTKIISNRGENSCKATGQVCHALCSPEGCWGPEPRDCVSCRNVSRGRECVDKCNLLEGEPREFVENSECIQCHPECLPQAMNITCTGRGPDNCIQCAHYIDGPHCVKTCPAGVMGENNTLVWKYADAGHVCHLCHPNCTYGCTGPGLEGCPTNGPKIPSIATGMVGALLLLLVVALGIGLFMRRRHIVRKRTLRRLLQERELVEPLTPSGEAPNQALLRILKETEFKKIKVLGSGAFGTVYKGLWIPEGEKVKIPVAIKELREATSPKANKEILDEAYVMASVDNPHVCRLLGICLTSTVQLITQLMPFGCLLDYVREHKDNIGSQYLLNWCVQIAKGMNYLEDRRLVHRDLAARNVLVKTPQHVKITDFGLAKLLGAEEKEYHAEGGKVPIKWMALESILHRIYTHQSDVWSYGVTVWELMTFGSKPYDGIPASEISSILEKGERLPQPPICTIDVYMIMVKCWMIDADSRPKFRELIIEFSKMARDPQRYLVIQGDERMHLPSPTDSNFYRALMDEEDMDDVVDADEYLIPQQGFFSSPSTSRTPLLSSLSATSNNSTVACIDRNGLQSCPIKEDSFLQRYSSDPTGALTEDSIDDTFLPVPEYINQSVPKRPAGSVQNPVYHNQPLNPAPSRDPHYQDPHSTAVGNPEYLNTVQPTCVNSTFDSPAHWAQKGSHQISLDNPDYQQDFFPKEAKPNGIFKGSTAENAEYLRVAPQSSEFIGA
PARP-1, sequence (P09874 whole entry): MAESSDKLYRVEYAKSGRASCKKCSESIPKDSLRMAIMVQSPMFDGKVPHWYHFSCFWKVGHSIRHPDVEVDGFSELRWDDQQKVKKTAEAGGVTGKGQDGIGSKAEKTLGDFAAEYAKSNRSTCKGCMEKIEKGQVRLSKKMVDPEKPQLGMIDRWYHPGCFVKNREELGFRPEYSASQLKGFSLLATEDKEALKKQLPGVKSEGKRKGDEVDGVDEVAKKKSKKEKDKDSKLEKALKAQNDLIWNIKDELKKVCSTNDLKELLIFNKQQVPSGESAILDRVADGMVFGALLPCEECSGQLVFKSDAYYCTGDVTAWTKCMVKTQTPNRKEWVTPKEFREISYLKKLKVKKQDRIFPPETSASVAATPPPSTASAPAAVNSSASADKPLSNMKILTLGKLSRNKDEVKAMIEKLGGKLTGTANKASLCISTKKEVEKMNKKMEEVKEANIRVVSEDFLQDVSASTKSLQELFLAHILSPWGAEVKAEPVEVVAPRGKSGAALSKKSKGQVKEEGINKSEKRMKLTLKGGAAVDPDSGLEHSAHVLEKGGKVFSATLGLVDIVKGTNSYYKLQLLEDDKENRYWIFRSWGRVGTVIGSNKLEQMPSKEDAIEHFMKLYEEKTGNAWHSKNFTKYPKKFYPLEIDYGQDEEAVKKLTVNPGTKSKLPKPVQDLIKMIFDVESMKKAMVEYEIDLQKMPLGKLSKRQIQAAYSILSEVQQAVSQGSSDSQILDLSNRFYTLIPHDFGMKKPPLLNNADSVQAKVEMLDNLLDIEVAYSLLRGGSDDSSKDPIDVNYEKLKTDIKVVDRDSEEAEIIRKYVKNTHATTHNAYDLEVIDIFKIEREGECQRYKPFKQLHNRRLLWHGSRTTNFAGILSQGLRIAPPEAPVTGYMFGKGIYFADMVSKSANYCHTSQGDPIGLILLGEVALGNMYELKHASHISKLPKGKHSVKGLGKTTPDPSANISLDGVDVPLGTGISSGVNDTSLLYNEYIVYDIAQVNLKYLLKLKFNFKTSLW

In the case of O=C(NNC(=S)Nc1ccccc1)c1cc2ccccc2[nH]1 [2a, 1-(1H-Indol-2-yl-carbonyl)-4-Phenyl-thiosemicarbazide], the IC50 (HepG2 cells [1]) is reported as 12400 nM.
In the case of S=c1[nH]nc(-c2cc3ccccc3[nH]2)n1-c1ccccc1 [3a, 5-(1H-Indol-2-yl)-4-phenyl-1,2,4-triazole-3(4H)-thione], the IC50 (HepG2 cells [1]) is reported as 7390 nM.
With S=c1[nH]nc(-c2cc3ccccc3[nH]2)n1-c1ccc(Cl)cc1 [3b, 4-(4-Chlorophenyl)-5-(1H-indol-2-yl)-2H-1,2,4-triazole-3(4H)-thione] the IC50 (HepG2 cells [1]) was 17200 nM and the IC50 (MCF-7 cells [2]; MCF7, read-out: IC50 (MCF-7)) was 14200 nM.
With O=c1[nH]cc(F)c(=O)[nH]1 [5-FU, reference compound] the “tumor inhibition ratio (TIR%)” value ([3]; SEC-bearing mice, 5 mg/kg BW IP, seven doses) was 65.7% and the tumor volume [3, 10] was 114 mm^3.
Work on OCCSc1nnc(-c2cc3ccccc3[nH]2)n1-c1ccccc1 [12a, 3-(2-Hydroxyeth-1-ylsulfanyl)-5-(1H-indol-2-yl)-4-phenyl-1,2,4-triazole] yielded an IC50 (HepG2 cells [1]) of 16300 nM, an IC50 (MCF-7 cells [2]; MCF7, read-out: IC50 (MCF-7)) of 12100 nM and an IC50 (MCF-7 cells [2]; MCF7, read-out: IC50 range) of 6210 to 16300 nM. The cytotoxicity in words (MCF-7 cells [2]) was “moderate activity”.
With OCCSc1nnc(-c2cc3ccccc3[nH]2)n1-c1ccc(Cl)cc1 [12b, 4-(4-Chlorophenyl)-3-(2-hydroxyeth-1-ylsulfanyl)-5-(1H-indol-2-yl)-1,2,4-triazole] the IC50 (HepG2 cells [1]) was 3210 nM, the IC50 (MCF-7 cells [2]; MCF7, read-out: IC50 (MCF-7)) was 2670 nM and the cytotoxicity in words (MCF-7 cells [2]) was “potent cytotoxicity”. The IC50 (EGFR) was 78.1 nM, the inhibition at 100 µM ([4]; read-out: cell inhibition) was 80% and the IC50 (PARP-1) was 2.13 nM.
CC(O)CSc1nnc(-c2cc3ccccc3[nH]2)n1-c1ccccc1 (stereo not drawn) [13a, 3-(2-Hydroxyprop-1-ylsulfanyl)-5-(1H-indol-2-yl)-4-phenyl-1,2,4-triazole] gave an IC50 (HepG2 cells [1]) of 8910 nM, an IC50 (MCF-7 cells [2]; MCF7, read-out: IC50 (MCF-7)) of 6210 nM and an IC50 (MCF-7 cells [2]; MCF7, read-out: IC50 range) of 6210 to 16300 nM. For the same compound, the cytotoxicity in words (MCF-7 cells [2]) was “moderate activity”, the IC50 (EGFR) was 140 nM and the IC50 (PARP-1) was 21.6 nM.
For CC(O)CSc1nnc(-c2cc3ccccc3[nH]2)n1-c1ccc(Cl)cc1 (stereo not drawn) [13b, 4-(4-Chlorophenyl)-3-(2-hydroxyprop-1-ylsulfanyl)-5-(1H-indol-2-yl)-1,2,4-triazole], the IC50 (HepG2 cells [1]) was 320 nM, the “cell cycle arrest phase” value (MCF-7 cells [5]; MCF-7) was “arrested cell division at the G2/M phase” and the “%DIP G2/M” value (MCF-7 cells [5]; MCF-7, 1.07 μM, 48 h) was 26.4%. For the same compound, the IC50 (MCF-7 cells [2]; MCF7, read-out: IC50 (MCF-7)) was 1070 nM, the cytotoxicity in words (MCF-7 cells [2]) was “potent cytotoxicity” and the early apoptosis (HepG2 cells [6]) was 23.61%. For the same compound, the late apoptosis (HepG2 cells [6]) was 9.34%, the necrosis-induced cell death (HepG2 cells [6]) was 6.01% and the “necrosis-induced cell death, fold increase” value (HepG2 cells [6]) was 6.1 fold. The “total apoptotic cell death” value (HepG2 cells [6]) was 32.95%, the “total apoptotic cell death, fold increase” value (HepG2 cells [6]) was 34.68 fold and the “histopathological examination of liver tissues” value ([3]; SEC-bearing mice treated) was “improvement in liver tissues and retained them near normal; also recorded: Mild hydropic degeneration of hepatocytes”. For the same compound, the tumor volume [3, 10] was 129.6 ± 13.6 mm^3, the Hb [3, 11] was 7.29 g/dL and the total protein [3, 11] was 5.6 g/dL and 5.6 ± 0.39 g/dL. The tumor weight [3, 11] was 74.6 mg and 74.6 ± 2.79 mg, the “tumor inhibition ratio (TIR%)” value ([3]; SEC-bearing mice, 5 mg/kg BW IP, seven doses, 5 mg/kg) was 66.7% and 66.7 ± 1.06% and the “ALT” value [3, 12] was 50.6 U/L. For the same compound, the “AST” value [3, 12] was 60.3 U/L, the “WBC” value [3, 12] was 4360 L⁻¹ and the IC50 (EGFR) was 62.4 nM. The early apoptosis (MCF-7 cells [7]) was 10.6%, the late apoptosis (MCF-7 cells [7]) was 16.9% and the necrosis-mediated cell death (MCF-7 cells [7]) was 5.06%. For the same compound, the “necrosis-mediated cell death, fold increase” value (MCF-7 cells [7]) was 4.18 fold, the “total apoptotic cell death” value (MCF-7 cells [7]) was 27.63% and the “total apoptotic cell death, fold vs control” value (MCF-7 cells [7]) was 26 fold. For the same compound, the “toxicity to healthy cells” value ([4]; normal cells) was “no toxicity to healthy cells”, the IC50 (PARP-1) was 1.24 nM and the “cell cycle arrest phase” value (HepG2 cells [8]; HepG2) was “arrested cell division at the S phase”. For the same compound, the “%DIP S” value (HepG2 cells [8]; HepG2, 0.32 μM, 48 h) was 45.21%.
For C#Cc1cccc(Nc2ncnc3cc(OCCOC)c(OCCOC)cc23)c1 [Erlotinib, reference compound], the IC50 (HepG2 cells [1]) was 2910 nM, the IC50 (MCF-7 cells [2]; MCF7, read-out: IC50 (MCF-7)) was 2510 nM and the total protein [3, 10] was 6.2 ± 0.47 g/dL. For the same compound, the tumor volume [3, 10] was 114.6 ± 12.5 mm^3 and the tumor weight [3, 11] was 69.3 mg and 69.3 ± 2.19 mg.
In the case of c1ccc(CSc2nc(-c3cc4ccccc4[nH]3)n[nH]2)cc1 [I, 3-Benzylsulfanyl-5-(1H-indol-2-yl)-2H-1,2,4-triazole], the “IC50 (MCF-7)” value (MCF-7) is listed as 4.53 µg/mL (≈ 14.8 µM) and the “IC50 (HEPG-2)” value (HEPG-2) is listed as 3.58 µg/mL (≈ 11.7 µM).
In the case of CNC(=O)c1cc(Oc2ccc(NC(=O)Nc3ccc(Cl)c(C(F)(F)F)c3)cc2)ccn1 [Sorafenib], the IC50 (MCF-7 cells [9]) is listed as 2130 nM.
For COc1cccc2c1C(=O)c1c(O)c3c(c(O)c1C2=O)C[C@@](O)(C(=O)CO)C[C@@H]3O[C@H]1C[C@H](N)[C@H](O)[C@H](C)O1 [doxorubicin], the “IC50 (MCF-7)” value (MCF-7) is listed as 4.0 µg/mL (≈ 7.36 µM) and the “IC50 (HEPG-2)” value (HEPG-2) is listed as 4.0 µg/mL (≈ 7.36 µM).

From PMC9753112 (ACS Omega, 2022)
